Results taken from ChEMBL document CHEMBL4673269, “Discovery of S64315, a Potent and Selective Mcl-1 Inhibitor” (J Med Chem, 2020).
The source made the active and inactive calls. No cut-off for these calls is given here.

Columns and labels:
[1] = Clearance in mouse at 12.5 mg/kg, iv formulated with 20 % HPBCD in water/ […]; type: ADME, organism-based; details: in vivo
[2] = tested on: NCI-H929; assay: Induction of apoptosis in human H929 cells assessed as induction of PARP cleavage incubated for 6 hrs by immunodetection analysis; type: functional, cell-based; details: dose 1-3000 nM
In short: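 H929 cells in RPMI 1640 with 10% FBS were seeded at 2 × 10⁶ cells per 35 mm dish. After 24 h they were exposed to compound for 6 h, then lysed (Hepes pH 7.4, KCl, MgCl₂, EDTA, 1% NP40). 5 μg lysate was assayed for cleaved PARP with the MSD apoptosis panel, read as RLU. Two independent biological experiments.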

[3] = tested on: AMO1; assay: Antitumor activity against human AMO1 xenografted in CB-17 SCID mouse assessed as maximum tumor growth inhibition at 3.125 mg/kg, iv administered for 5 consecutive days measured post-last dose; type: functional; design: scale not given: the % may be the effect or the level left; details: time 5 day
In short: (§1)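 Female CB-17 SCID mice, 6−7 weeks old. 5 × 10⁶ AMO-1 cells in growth medium/Matrigel 50:50 injected subcutaneously in the right flank. Randomised at about 200 mm³, n = 8 to 10 per group. Dosed iv in 20% HPbCD–25 mM HCl, daily for 5 days or weekly for 4 weeks. Calipers 2−3 times weekly; volume = length × width²/2. TGI computed from median change in volume versus control; delay judged at median volume 500 mm³.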

[4] = target: Cytochrome P450 2C8 (Homo sapiens, UniProt P10632); assay: Drug metabolism assessed as CYP2C8 (unknown origin) mediated metabolism; type: ADME
[5] = target: Voltage-gated inwardly rectifying potassium channel KCNH2 (Homo sapiens, UniProt Q12809); assay: Inhibition of human ERG
[6] = tested on: AMO1; assay: Antitumor activity against human AMO1 cells xenografted in CB-17 SCID mouse assessed as time to reach tumor volume of 500 mm3 at […] mg/kg, iv administered as bolus dose for 5 consecutive days; type: functional; details: time 5 day
[7] = tested on: AMO1; assay: Antitumor activity against human AMO1 cells xenografted in CB-17 SCID mouse assessed as tumor growth inhibition at […] mg/kg, iv administered for 5 consecutive days measured on day 4 relative to control; type: functional; details: 120 h, time 5 day, read-out: TGI
[8] = tested on: Raji; assay: Antiproliferative activity against human Raji assessed as reduction in cell viability incubated for 3 days by Cell Titer Blue assay; type: functional, cell-based; details: time 3.0 day
[9] = Clearance in mouse at […] mg/kg, iv formulated with 20 % HPBCD in water/ […]% HCl; type: ADME, organism-based; details: in vivo
[10] = tested on: MINO; assay: Antiproliferative activity against human Mino assessed as reduction in cell viability incubated for 3 days by Cell Titer Blue assay; type: functional; details: time 3.0 day
[11] = tested on: AMO1; assay: Antitumor activity against human AMO1 xenografted in CB-17 SCID mouse assessed as tumor growth inhibition administered intravenously for 5 consecutive days measured post-last dose; type: functional; details: time 5.0 day; in short: as §1
[12] = tested on: NOMO-1; assay: Antiproliferative activity against human NOMO1 assessed as reduction in cell viability incubated for 3 days by Cell Titer Blue assay; type: functional, cell-based; details: time 3.0 day
[13] = target: Induced myeloid leukemia cell differentiation protein Mcl-1 (Homo sapiens) (UniProt Q07820); assay: Stabilization of Mcl-1 in human HCT116 cells assessed as increase in Mcl-1 protein levels incubated for 16 hrs by western blot analysis; type: cell-based; details: HCT-116, dose 0.3-10000 nM
In short: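 HCT116 cells were seeded at 0.25×10⁶ per 35 mm dish in RPMI 1640 with 10% decomplemented FBS, 2 mM L-glutamine and 10 mM Hepes pH 7.4, at 37 °C and 5% CO₂. After 48 h they were dosed for 16 h and lysed in Hepes/KCl/MgCl₂/EDTA/1% NP40 buffer with inhibitors. Lysate (20 μg) was immunoblotted for Mcl-1, with actin as loading control.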

[14] = tested on: THP-1; assay: Induction of apoptosis in Bax/Bak knockout human THP1 cells at 1 to 3000 nM incubated for 2 hrs by annexin-V-FITC and propidium iodide staining based by flow cytometry; type: functional, cell-based; details: dose 1-3000 nM
In short: (§2)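 THP-1 cells, wild type or CRISPR BAX/BAK knockout (verified by Western blot), were treated for 2 h. They were washed in binding buffer (10 mM Hepes, 140 mM NaCl, 2.5 mM CaCl₂) and stained with annexin V-FITC and PI for 15 min at 20 °C in the dark. 10⁴ cells per sample were read by flow cytometry. Apoptotic plus necrotic cells were normalised to total cells. Two biological replicates; DMSO control.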

[15] = tested on: AMO1; assay: Antitumor activity against human AMO1 xenografted in CB-17 SCID mouse assessed as tumor regression at 12.5 mg/kg, iv administered for 5 consecutive days and observed upto day 35 post last dose; type: functional, organism-based; details: time 35.0 day; in short: as §1
[16] = target: Induced myeloid leukemia cell differentiation protein Mcl-1 (Homo sapiens) (UniProt Q07820); assay: Displacement of Bak BH3 domain from FLAG-tagged Mcl-1 (unknown origin) expressed in human Hela cells at 30 to 300 nM incubated for 2 hrs by immunoprecipitation assay; type: cell-based; details: dose 30-300 nM
In short: (§3)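 HeLa cells in DMEM with 10% FCS were transiently transfected with Flag-tagged Mcl-1, Bcl-xL or Bcl-2 vectors. 24 h later they were treated for 2 h and lysed (Hepes pH 7.5, 150 mM KCl, MgCl₂, EDTA, 0.4% Triton X100). Cleared lysates were immunoprecipitated with anti-Flag M2 beads. Inputs and IPs were immunoblotted for endogenous Bax, Bak and Flag.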

[17] = tested on: OCI-AML2; assay: Antiproliferative activity against human OCI-AML2 assessed as reduction in cell viability incubated for 3 days by Cell Titer Blue assay; type: functional, cell-based; details: time 3.0 day
[18] = tested on: SU-DHL-1; assay: Antiproliferative activity against human SU-DHL1 assessed as reduction in cell viability incubated for 3 days by Cell Titer Blue assay; type: functional, cell-based; details: time 3.0 day
[19] = tested on: THP-1; assay: Induction of apoptosis in human THP1 cells incubated for 2 hrs by annexin-V-FITC and propidium iodide staining based by flow cytometry; type: functional, cell-based; in short: as §2
[20] = target: Apoptosis regulator Bcl-2 (Homo sapiens) (UniProt P10415); assay: Displacement of Bak BH3 domain from FLAG-tagged Bcl-2 (unknown origin) expressed in human Hela cells at 30 to 300 nM incubated for 2 hrs by immunoprecipitation assay; type: cell-based; details: dose 30-300 nM; in short: as §3
[21] = tested on: AMO1; assay: Antitumor activity against human AMO1 xenografted in CB-17 SCID mouse assessed as tumor growth inhibition at 12.5 mg/kg, iv administered daily measured on day 10; type: functional; details: 240 h, read-out: TGI; in short: as §1
[22] = tested on: HL-60; assay: Antiproliferative activity against human HL60 assessed as reduction in cell viability incubated for 3 days by Cell Titer Blue assay; type: functional, cell-based; details: time 3.0 day
[23] = tested on: MV4-11; assay: Antiproliferative activity against human MV411 assessed as reduction in cell viability incubated for 3 days by Cell Titer Blue assay; type: functional, cell-based; details: time 3.0 day
[24] = tested on: OCI-Ly7; assay: Antiproliferative activity against human OCI-LY7 assessed as reduction in cell viability incubated for 3 days by Cell Titer Blue assay; type: functional, cell-based; details: time 3.0 day
[25] = Terminal half-life in mouse at […] mg/kg, iv formulated with 20 % HPBCD in water/ […]% HCl; type: ADME, organism-based; details: in vivo, read-out: beta t1/2 (converted)
[26] = Terminal half-life in mouse at 12.5 mg/kg, iv formulated with 20 % HPBCD in water/ […]; type: ADME, organism-based; details: in vivo, read-out: beta t1/2 (converted)
[27] = target: Bcl-2-like protein 1 (Homo sapiens) (UniProt Q07817); assay: Displacement of Bax BH3 domain from FLAG-tagged Bcl-xl (unknown origin) expressed in human Hela cells at 30 to 300 nM incubated for 2 hrs by immunoprecipitation assay; type: cell-based; details: dose 30-300 nM; in short: as §3
Chain of Bcl-2-like protein 1 (Homo sapiens) (Q07817 whole entry, the tested form may be a part): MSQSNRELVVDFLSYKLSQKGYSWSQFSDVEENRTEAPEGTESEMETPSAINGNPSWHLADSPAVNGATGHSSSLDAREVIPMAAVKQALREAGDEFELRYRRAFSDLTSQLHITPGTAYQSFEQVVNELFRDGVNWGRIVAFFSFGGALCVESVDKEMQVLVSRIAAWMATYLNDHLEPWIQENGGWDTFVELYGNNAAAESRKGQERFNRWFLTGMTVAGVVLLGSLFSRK

Chain of Induced myeloid leukemia cell differentiation protein Mcl-1 (Homo sapiens) (Q07820 whole entry, the tested form may be a part): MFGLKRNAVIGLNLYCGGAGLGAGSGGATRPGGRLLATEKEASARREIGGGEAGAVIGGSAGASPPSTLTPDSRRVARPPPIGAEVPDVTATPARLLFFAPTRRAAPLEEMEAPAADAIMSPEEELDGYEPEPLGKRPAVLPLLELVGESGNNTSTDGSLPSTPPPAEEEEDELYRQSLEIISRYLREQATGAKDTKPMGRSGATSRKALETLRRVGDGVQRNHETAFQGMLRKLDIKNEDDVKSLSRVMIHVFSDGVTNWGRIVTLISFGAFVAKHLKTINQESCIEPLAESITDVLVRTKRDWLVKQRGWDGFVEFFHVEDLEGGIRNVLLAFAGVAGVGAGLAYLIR
Chain of Apoptosis regulator Bcl-2 (Homo sapiens) (P10415 whole entry, the tested form may be a part): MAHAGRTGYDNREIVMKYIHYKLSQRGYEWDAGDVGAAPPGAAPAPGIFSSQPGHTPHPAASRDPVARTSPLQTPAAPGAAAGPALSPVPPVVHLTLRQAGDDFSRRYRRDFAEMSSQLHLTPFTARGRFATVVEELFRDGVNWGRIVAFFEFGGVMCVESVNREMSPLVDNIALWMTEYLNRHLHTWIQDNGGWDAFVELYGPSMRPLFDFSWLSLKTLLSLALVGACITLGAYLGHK
Chain of Cytochrome P450 2C8 (P10632 whole entry): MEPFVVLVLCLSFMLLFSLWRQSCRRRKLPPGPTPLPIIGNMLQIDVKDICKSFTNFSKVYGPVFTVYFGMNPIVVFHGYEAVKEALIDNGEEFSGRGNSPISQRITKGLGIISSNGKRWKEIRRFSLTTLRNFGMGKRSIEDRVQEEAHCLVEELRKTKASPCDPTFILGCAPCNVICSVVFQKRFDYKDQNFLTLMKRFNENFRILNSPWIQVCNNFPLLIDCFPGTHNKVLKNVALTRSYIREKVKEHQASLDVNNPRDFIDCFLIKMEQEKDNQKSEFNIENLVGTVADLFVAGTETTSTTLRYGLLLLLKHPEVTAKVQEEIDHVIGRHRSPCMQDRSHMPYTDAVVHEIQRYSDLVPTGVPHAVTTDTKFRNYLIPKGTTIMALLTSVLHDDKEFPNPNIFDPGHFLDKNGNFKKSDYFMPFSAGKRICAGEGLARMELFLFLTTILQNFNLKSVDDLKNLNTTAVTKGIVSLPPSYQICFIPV
Chain of Voltage-gated inwardly rectifying potassium channel KCNH2 (Q12809 whole entry): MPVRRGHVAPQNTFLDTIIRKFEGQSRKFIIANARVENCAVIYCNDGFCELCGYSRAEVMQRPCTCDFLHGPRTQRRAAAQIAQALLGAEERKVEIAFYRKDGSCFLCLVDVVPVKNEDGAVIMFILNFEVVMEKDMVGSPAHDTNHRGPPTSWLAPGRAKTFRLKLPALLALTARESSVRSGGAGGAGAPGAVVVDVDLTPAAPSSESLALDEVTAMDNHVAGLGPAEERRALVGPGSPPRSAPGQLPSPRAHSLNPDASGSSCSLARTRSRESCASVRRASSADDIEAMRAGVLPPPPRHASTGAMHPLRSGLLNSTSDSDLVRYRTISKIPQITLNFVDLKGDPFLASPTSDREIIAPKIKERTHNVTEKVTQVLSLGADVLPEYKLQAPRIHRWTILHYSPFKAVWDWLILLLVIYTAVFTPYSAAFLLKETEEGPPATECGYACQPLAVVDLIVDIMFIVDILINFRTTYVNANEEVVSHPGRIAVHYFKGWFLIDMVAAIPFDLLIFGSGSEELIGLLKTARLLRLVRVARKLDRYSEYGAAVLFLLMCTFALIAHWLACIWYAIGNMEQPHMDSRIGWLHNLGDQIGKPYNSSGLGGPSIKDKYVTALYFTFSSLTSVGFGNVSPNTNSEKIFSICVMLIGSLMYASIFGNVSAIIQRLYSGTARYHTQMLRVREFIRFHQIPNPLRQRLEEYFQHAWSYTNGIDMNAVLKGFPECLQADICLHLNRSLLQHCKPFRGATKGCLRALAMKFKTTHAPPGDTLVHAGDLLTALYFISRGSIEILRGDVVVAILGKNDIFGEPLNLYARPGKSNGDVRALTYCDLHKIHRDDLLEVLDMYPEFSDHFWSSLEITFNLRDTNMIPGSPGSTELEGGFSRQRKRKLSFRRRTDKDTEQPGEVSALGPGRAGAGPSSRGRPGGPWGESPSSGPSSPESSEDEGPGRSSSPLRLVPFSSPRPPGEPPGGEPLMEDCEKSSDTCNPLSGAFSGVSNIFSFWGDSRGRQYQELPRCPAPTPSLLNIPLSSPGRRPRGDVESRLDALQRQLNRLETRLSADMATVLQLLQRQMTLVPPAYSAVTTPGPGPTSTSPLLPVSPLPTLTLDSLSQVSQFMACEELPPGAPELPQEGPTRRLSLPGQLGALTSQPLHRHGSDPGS

COc1ccccc1-c1nccc(COc2ccccc2C[C@@H](Oc2ncnc3sc(-c4ccc(F)cc4)c(-c4ccc(OCCN5CCN(C)CC5)c(Cl)c4C)c23)C(=O)O)n1
clearance [1]: 6 mL/min/kg | Activity [2]: Dose-dependent effect | Activity [3]: 89.1% | Drug metabolism [4]: Metabolite_Detected | IC50 [5]: > 3 µM | Time [6]: 38 days | inhibition in vivo at […] [7]: 190% | Activity [8]: Active | clearance [9]: 5.3 mL/min/kg | Activity [10]: Active | Activity [11]: Dose-dependent effect | Activity [12]: Active | Activity [13]: Dose-dependent effect | Activity [14]: inactive | Activity [15]: Active | Activity [16]: Active | Activity [17]: Active | Activity [18]: Active | Activity [19]: Dose-dependent effect | Activity [20]: inactive | inhibition in vivo at 12.5 mg/kg [21]: 112% | Activity [22]: Active | Activity [23]: Active | Activity [24]: Active | half-life [25]: 5 h | half-life [26]: 5 h | Activity [27]: inactive
